From ChEMBL document CHEMBL3352166, “Structure-guided design and development of novel benzimidazole class of compounds targeting DNA gyraseB enzyme of Staphylococcus aureus” (Bioorg Med Chem, 2014)
Converted amounts (≈) assume the structure as drawn.

Legend:
DNA gyrase subunit B = DNA gyrase subunit B (Staphylococcus aureus, UniProt P0A0K8); assay: Inhibition of Staphylococcus aureus DNA gyrase B ATPase activity
DNA gyrase = DNA gyrase (Staphylococcus aureus, UniProt P0A0K8+P20831); assay: Inhibition of Staphylococcus aureus DNA gyrase-mediated supercoiling of relaxed DNA using pBR 322 as substrate by agarose gel electrophoresis analysis; type: protein-complex assay
Sequence of DNA gyrase (P0A0K8 whole entry): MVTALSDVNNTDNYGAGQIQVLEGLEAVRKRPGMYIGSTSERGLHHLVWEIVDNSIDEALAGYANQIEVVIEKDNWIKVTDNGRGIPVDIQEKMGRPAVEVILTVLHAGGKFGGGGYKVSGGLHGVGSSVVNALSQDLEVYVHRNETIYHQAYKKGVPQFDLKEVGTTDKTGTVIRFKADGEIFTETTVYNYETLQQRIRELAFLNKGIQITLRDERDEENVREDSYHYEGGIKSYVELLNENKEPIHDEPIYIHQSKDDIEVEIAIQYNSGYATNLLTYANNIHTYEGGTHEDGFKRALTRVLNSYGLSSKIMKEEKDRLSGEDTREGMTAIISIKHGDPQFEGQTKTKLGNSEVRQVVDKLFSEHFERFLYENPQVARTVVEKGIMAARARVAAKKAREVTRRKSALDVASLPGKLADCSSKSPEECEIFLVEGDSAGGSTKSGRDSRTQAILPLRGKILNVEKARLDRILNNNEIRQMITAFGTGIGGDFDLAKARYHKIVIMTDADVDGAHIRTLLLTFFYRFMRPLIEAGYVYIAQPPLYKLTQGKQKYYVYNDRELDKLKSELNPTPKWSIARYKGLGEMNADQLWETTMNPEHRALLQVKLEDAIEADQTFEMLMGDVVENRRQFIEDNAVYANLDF
Sequence of DNA gyrase (P20831 whole entry): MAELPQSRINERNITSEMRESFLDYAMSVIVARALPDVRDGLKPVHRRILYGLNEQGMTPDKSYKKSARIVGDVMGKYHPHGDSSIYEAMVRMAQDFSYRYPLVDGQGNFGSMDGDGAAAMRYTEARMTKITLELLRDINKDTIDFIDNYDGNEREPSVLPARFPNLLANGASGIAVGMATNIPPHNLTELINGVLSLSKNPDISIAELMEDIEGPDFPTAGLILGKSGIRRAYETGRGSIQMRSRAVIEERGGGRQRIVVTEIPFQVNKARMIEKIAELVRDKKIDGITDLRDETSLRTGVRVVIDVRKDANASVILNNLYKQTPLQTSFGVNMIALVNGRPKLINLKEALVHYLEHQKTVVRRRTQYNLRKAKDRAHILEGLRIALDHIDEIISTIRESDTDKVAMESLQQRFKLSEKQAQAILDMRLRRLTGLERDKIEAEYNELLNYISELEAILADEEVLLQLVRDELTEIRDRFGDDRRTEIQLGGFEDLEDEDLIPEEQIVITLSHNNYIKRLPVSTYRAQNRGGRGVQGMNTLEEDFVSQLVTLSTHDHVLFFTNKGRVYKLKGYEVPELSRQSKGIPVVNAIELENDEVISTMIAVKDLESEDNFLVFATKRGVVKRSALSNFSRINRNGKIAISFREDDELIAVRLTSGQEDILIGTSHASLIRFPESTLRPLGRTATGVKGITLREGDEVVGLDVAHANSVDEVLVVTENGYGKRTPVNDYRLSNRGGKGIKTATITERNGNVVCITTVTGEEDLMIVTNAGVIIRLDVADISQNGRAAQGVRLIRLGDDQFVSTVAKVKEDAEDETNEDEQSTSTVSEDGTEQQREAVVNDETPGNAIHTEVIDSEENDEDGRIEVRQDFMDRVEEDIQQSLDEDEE

Staphylococcus aureus [1] = assay: Antimicrobial activity against Staphylococcus aureus MTCC 3160 after 16 to 24 hrs by agar dilution method; type: functional
Method in brief: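 MIC by agar dilution per CLSI on Mueller-Hinton agar. Overnight colonies were suspended to about 10^6 cfu/mL, and 1 mL was added to 19 mL medium. Compounds were made up in 0.9% saline and tested over about 10 doubling dilutions, 100 µM to 0.1 µM. Plates ran 16-20 h at 35 °C in ambient air. MIC was the lowest concentration preventing visible growth.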

Staphylococcus aureus [2] = assay: Antimicrobial activity against methicillin-resistant Staphylococcus aureus MTCC 96 after 16 to 24 hrs by agar dilution method; type: functional
Method in brief: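 Agar dilution per CLSI guidelines on Mueller-Hinton agar. Overnight colonies suspended to about 10^6 cfu/mL, and 1 mL added to 19 mL medium. Stocks in 0.9% saline, tested over about 10 doubling dilutions from 100 µM to 0.1 µM. Plates incubated at 35 °C in ambient air for 16-20 h. MIC taken as the lowest concentration preventing visible growth.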

[3] = Cytotoxicity against human HEK293 cells assessed as reduction in cell viability at 100 uM after 72 hrs by MTT assay; type: cell-based; conditions: read-out: INH
Method in brief: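 HEK-293 cells were seeded at 5000 per well and left 24 h, then washed. They were exposed to 100 µM in RPMI + 5% FBS + 1% penicillin/streptomycin, with final DMSO ≤0.5%, for 72 h at 37 °C in 5% CO2. DMSO-treated cultures served as controls. Viability was read by MTT at 570 nm, in triplicate, as percentage inhibition.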

Staphylococcus aureus [4] = assay: Inhibition of biofilm formation in methicillin-resistant Staphylococcus aureus MTCC 96 after 24 hr incubation by tissue culture plate method; conditions: MTCC 96, 24 h

Sequence of DNA gyrase subunit B (P0A0K8 whole entry): as the sequence (P0A0K8 whole entry) above

Structure (SMILES) | IC50 (DNA gyrase subunit B) [µM] | IC50 (DNA gyrase) [µM] | MIC (Staphylococcus aureus [1]) [µM] | MIC (Staphylococcus aureus [2]) [µM] | cytotoxicity at 72 h, 100 µM [3] [%] | IC50 (Staphylococcus aureus [4]) [µM]
Cc1sc2nc(SCC(=O)Nc3cccc(C(=O)O)c3)nc(O)c2c1C | 17.3 | 8.22 |  |  |  | 
Cc1sc2nc(SCC(=O)Nc3ccc(Cl)c(C(=O)O)c3)nc(O)c2c1C | 77.3 | > 50 |  |  |  | 
O=c1nc(/C=C/c2ccc(/C=C/c3cc(C(F)(F)F)[nH]c(=O)n3)cc2)cc(C(F)(F)F)[nH]1 | 42.2 | 24.9 |  |  |  | 
CNc1cc(CCNC(=O)c2ccc3oc(O)nc3c2)nc(-c2ccncc2)n1 | 92.1 | > 50 |  |  |  | 
CC(=O)Nc1ccc(OCC[n+]2ccc(CCS(=O)(=O)[O-])cc2)cc1 | 77.1 | 45.1 |  |  |  | 
Cc1cc2ncn(CC(O)COc3cccc(C(=O)O)c3)c2cc1C (stereo unspecified) | 12.9 | 3.13 |  |  |  | 
O=C(O)CCCC(=O)Nc1ccc(-c2nc3ccccc3[nH]2)cc1 | 12.6 | 2.9 |  |  |  | 
O=C(O)CCC(=O)Nc1ccc(NC(=O)c2ccco2)cc1 | 12.9 | 3.13 |  |  |  | 
CC(Cc1c[nH]c2ccccc12)NC(=O)CSS(=O)(=O)O (stereo unspecified) | 89.9 | > 50 |  |  |  | 
CCc1cc(=O)nc(SCC(=O)Nc2cccc(C(=O)O)c2)[nH]1 | 65 | > 50 |  |  |  | 
CCOc1cc(/C=C(\C#N)c2nc3ccc(C)cc3[nH]2)ccc1OCC(=O)O | 82.1 | > 50 |  |  |  | 
O=C(O)CC(=O)Nc1ccc(-c2nc3ccccc3[nH]2)cc1 | 6.91 | 6.12 | 42.3 (≈ 12.5 µg/mL) | 21.2 (≈ 6.25 µg/mL) | 7.2 | 47.8
O=C(O)CCC(=O)Nc1ccc(-c2nc3ccccc3[nH]2)cc1 | 7.32 | 6.12 | 20.2 (≈ 6.25 µg/mL) | 40.4 (≈ 12.5 µg/mL) | 2.9 | 88.3
COC(=O)CCCC(=O)Nc1ccc(-c2nc3ccccc3[nH]2)cc1 | 36.3 | 25 | 148 (≈ 50 µg/mL) | 148 (≈ 50 µg/mL) | 9.7 | > 100
O=C(O)CCCCC(=O)Nc1ccc(-c2nc3ccccc3[nH]2)cc1 | 5.7 | 6.12 | 37 (≈ 12.5 µg/mL) | 37 (≈ 12.5 µg/mL) | 32.1 | 81.5
O=C(O)CC(=O)Nc1ccc(-c2nc3cc(F)ccc3[nH]2)cc1 | 13.4 | 16.3 | 79.8 (≈ 25 µg/mL) | 79.8 (≈ 25 µg/mL) | 18.1 | > 100
O=C(O)CCC(=O)Nc1ccc(-c2nc3cc(F)ccc3[nH]2)cc1 | 17.6 | 12 | 38.2 (≈ 12.5 µg/mL) | 38.2 (≈ 12.5 µg/mL) | 28.7 | 82.7
COC(=O)CCCC(=O)Nc1ccc(-c2nc3cc(F)ccc3[nH]2)cc1 | 18.6 | 10.7 | 70.3 (≈ 25 µg/mL) | 32.2 (≈ 11.4 µg/mL) | 33.8 | 59.3
O=C(O)CCCCC(=O)Nc1ccc(-c2nc3cc(F)ccc3[nH]2)cc1 | 15.3 | 7.1 | 35.2 (≈ 12.5 µg/mL) | 59.3 (≈ 21.1 µg/mL) | 29 | > 100
O=C(O)CC(=O)Nc1ccc(-c2nc3cc(Cl)ccc3[nH]2)cc1 | 26.3 | 18.2 | 75.8 (≈ 25 µg/mL) | 75.8 (≈ 25 µg/mL) | 25.6 | > 100
O=C(O)CCC(=O)Nc1ccc(-c2nc3cc(Cl)ccc3[nH]2)cc1 | 11.2 | 9.8 | 36.4 (≈ 12.5 µg/mL) | 36.4 (≈ 12.5 µg/mL) | 31.7 | 53.2
O=C(O)CCCC(=O)Nc1ccc(-c2nc3cc(Cl)ccc3[nH]2)cc1 | 9.85 | 9.13 | 34.9 (≈ 12.5 µg/mL) | 69.8 (≈ 25 µg/mL) | 45.5 | > 100
COC(=O)CCCC(=O)Nc1ccc(-c2nc3cc(Cl)ccc3[nH]2)cc1 | 35.6 | 22.2 | 67.2 (≈ 25 µg/mL) | 134 (≈ 50 µg/mL) | 27.9 | > 100

Structure (SMILES) | IC50 (DNA gyrase subunit B) [µM] | IC50 (DNA gyrase) [µM] | MIC (Staphylococcus aureus [1]) [µM] | MIC (Staphylococcus aureus [2]) [µM] | cytotoxicity at 72 h, 100 µM [3] [%] | IC50 (Staphylococcus aureus [4]) [µM]
O=C(O)CCCCC(=O)Nc1ccc(-c2nc3cc(Cl)ccc3[nH]2)cc1 | 13.1 | 8.91 | 33.6 (≈ 12.5 µg/mL) | 33.6 (≈ 12.5 µg/mL) | 39.7 | 39.2
O=C(O)CC(=O)Nc1ccc(-c2nc3cc([N+](=O)[O-])ccc3[nH]2)cc1 | 4.93 | 2.23 | 9.18 (≈ 3.12 µg/mL) | 18.3 (≈ 6.24 µg/mL) | 26.9 | 18.4
O=C(O)CCC(=O)Nc1ccc(-c2nc3cc([N+](=O)[O-])ccc3[nH]2)cc1 | 17.5 | 8.32 | 17 (≈ 6.01 µg/mL) | 17 (≈ 6.01 µg/mL) | 24.6 | 27.9
O=C(O)CCCC(=O)Nc1ccc(-c2nc3cc([N+](=O)[O-])ccc3[nH]2)cc1 | 6.83 | 6.12 | 33.9 (≈ 12.5 µg/mL) | 44.1 (≈ 16.3 µg/mL) | 27.2 | 62.3
COC(=O)CCCC(=O)Nc1ccc(-c2nc3cc([N+](=O)[O-])ccc3[nH]2)cc1 | 9.83 | 5.3 | 32.7 (≈ 12.5 µg/mL) | 32.7 (≈ 12.5 µg/mL) | 35.9 | 59.3
O=C(O)CCCCC(=O)Nc1ccc(-c2nc3cc([N+](=O)[O-])ccc3[nH]2)cc1 | 9.82 | 6.09 | 32.6 (≈ 12.5 µg/mL) | 32.6 (≈ 12.5 µg/mL) | 31.7 | 44.2
COc1ccc2[nH]c(-c3ccc(NC(=O)CC(=O)O)cc3)nc2c1 | 11.1 | 18.4 | 38.4 (≈ 12.5 µg/mL) | 76.8 (≈ 25 µg/mL) | 27.4 | > 100
COc1ccc2[nH]c(-c3ccc(NC(=O)CCC(=O)O)cc3)nc2c1 | 13.4 | 11.3 | 73.7 (≈ 25 µg/mL) | 73.7 (≈ 25 µg/mL) | 26.7 | > 100
COc1ccc2[nH]c(-c3ccc(NC(=O)CCCC(=O)O)cc3)nc2c1 | 8.93 | 5.32 | 35.4 (≈ 12.5 µg/mL) | 35.4 (≈ 12.5 µg/mL) | 22.4 | 52.2
COC(=O)CCCC(=O)Nc1ccc(-c2nc3cc(OC)ccc3[nH]2)cc1 | 21.3 | 12.5 | 68 (≈ 25 µg/mL) | 34 (≈ 12.5 µg/mL) | 50.5 | 63.9
COc1ccc2[nH]c(-c3ccc(NC(=O)CCCCC(=O)O)cc3)nc2c1 | 22.9 | 12.5 | 68 (≈ 25 µg/mL) | 34.1 (≈ 12.5 µg/mL) | 29.4 | 71.1
O=C(O)CC(=O)Nc1ccc(-c2nc3cccnc3[nH]2)cc1 | 21.8 | 8.9 | 42.2 (≈ 12.5 µg/mL) | 42.2 (≈ 12.5 µg/mL) | 27.2 | 71.9
O=C(O)CCC(=O)Nc1ccc(-c2nc3cccnc3[nH]2)cc1 | 9.23 | 3.13 | 20.1 (≈ 6.25 µg/mL) | 10.1 (≈ 3.12 µg/mL) | 31.1 | 29.4
O=C(O)CCCC(=O)Nc1ccc(-c2nc3cccnc3[nH]2)cc1 | 18.5 | 6.98 | 38.5 (≈ 12.5 µg/mL) | 38.5 (≈ 12.5 µg/mL) | 33.8 | 88.1
COC(=O)CCCC(=O)Nc1ccc(-c2nc3cccnc3[nH]2)cc1 | 5.23 | 6.8 | 36.9 (≈ 12.5 µg/mL) | 36.9 (≈ 12.5 µg/mL) | 57.5 | 79.3
O=C(O)CCCCC(=O)Nc1ccc(-c2nc3cccnc3[nH]2)cc1 | 2.9 | 2.1 | 4.61 (≈ 1.56 µg/mL) | 9.23 (≈ 3.12 µg/mL) | 22.7 | 15.7
O=C(O)COCC(=O)Nc1ccc(-c2nc3ccccc3[nH]2)cc1 | 6.01 | 4.81 | 38.4 (≈ 12.5 µg/mL) | 46.9 (≈ 15.3 µg/mL) | 40 | 68.8
O=C(O)CSCC(=O)Nc1ccc(-c2nc3ccccc3[nH]2)cc1 | 22.8 | 12.5 | 73.3 (≈ 25 µg/mL) | 37.6 (≈ 12.8 µg/mL) | 13.1 | 82.1
O=C(O)COCC(=O)Nc1ccc(-c2nc3cc(F)ccc3[nH]2)cc1 | 6.12 | 2.9 | 9.1 (≈ 3.12 µg/mL) | 9.1 (≈ 3.12 µg/mL) | 14.5 | 19.6
O=C(O)CSCC(=O)Nc1ccc(-c2nc3cc(F)ccc3[nH]2)cc1 | 6.93 | 4.8 | 34.8 (≈ 12.5 µg/mL) | 17.3 (≈ 6.22 µg/mL) | 20.6 | 59.1
O=C(O)c1cn(C2CC2)c2cc(N3CCNCC3)c(F)cc2c1=O [CIPROFLOXACIN] |  |  |  |  |  | 16.9
CO[C@@H]1[C@@H](OC(N)=O)[C@@H](O)[C@H](Oc2ccc3c(O)c(NC(=O)c4ccc(O)c(CC=C(C)C)c4)c(=O)oc3c2C)OC1(C)C [NOVOBIOCIN] |  |  | 0.25 (≈ 0.153 µg/mL) |  |  | 
